Data reported in ChEMBL document CHEMBL4732187, “Tetrahydroindazole inhibitors of CDK2/cyclin complexes” (Eur J Med Chem, 2021).
pIC50, pKd: −log10 of the molar value. Activity calls are given as the source filed them. No cut-off for these calls is given here.

Key:
CDK2/Cyclin A2 = CDK2/Cyclin A2 (Homo sapiens, UniProt P24941); experiment: Inhibition of human N-terminal GST-tagged CDK2 (1 to 298 residues)/Cyclin A (174 to 432 residues) expressed in Escherichia coli Turner (DE3) cells assessed as reduction in ADP formation using PKTPKKAKKL as substrate by resorufin dye based fluorescence assay
[1] = biological target: Cyclin-dependent kinase 2 (Homo sapiens, UniProt P24941); experiment: Binding affinity to T7-tagged CDK2 (unknown origin) expressed in bacteriophage infected Escherichia coli BL21 incubated for 1 hr by magnetic beads based qPCR anlaysis
MCF7 = experiment: Antiproliferative activity against human MCF7 cells assessed as reduction in cell viability up to 200 uM after 72 hrs by alamarBlue assay; type: functional, cell-based; conditions: dose microM <=200, time 72.0 hrs
How it was run: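 MCF-7 cells seeded at 5000 per well and incubated overnight at 37 °C, 5% CO₂, then exposed to 8 concentrations from 0.00256 μM to 200 μM for 72 h. alamarBlue was then added and incubated 90 min at 37 °C. Proliferating cells were read by fluorescence (ex 530 nm, em 590 nm). Staurosporine served as positive control.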

[2] = biological target: Cyclin-dependent kinase 2/cyclin E1 (Homo sapiens, UniProt P24941); experiment: Inhibition of CDK2/Cyclin E (unknown origin) using histone H1 as substrate preincubated for 20 mins followed by 33P-ATP addition and measured after 2 hrs by filter binding method; type: protein-complex assay
CDK2/Cyclin A1 = CDK2/Cyclin A1 (Homo sapiens, UniProt P24941); experiment: Inhibition of CDK2/Cyclin A1 (unknown origin) using histone H1 as substrate preincubated for 20 mins followed by 33P-ATP addition and measured after 2 hrs by filter binding method; type: protein-complex assay
CDK2/Cyclin O = CDK2/Cyclin O (Homo sapiens, UniProt P22674+P24941); experiment: Inhibition of CDK2/Cyclin-O (unknown origin) using histone H1 as substrate preincubated for 20 mins followed by 33P-ATP addition and measured after 2 hrs by filter binding method; type: protein-complex assay
[3] = Permeability across apical to basolateral side in MDCK cells assessed as drug recovery at 1 uM after 2 hrs by LC-MS/MS analysis; type: ADME, cell-based, Canis lupus familiaris; conditions: dog
How it was run: (§1)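 MDCK monolayers were washed twice with pre-warmed HBSS (10 mM HEPES, pH 7.4) and equilibrated for 30 min at 37 °C. Compound at 1 μM in HBSS (0.5% DMSO final) was added to the apical or the basolateral donor side. After 2 h at 37 °C, donor and receiver samples were quenched in cold methanol with internal standards and analysed by LC-MS/MS. Runs were in duplicate; 100 μM Lucifer Yellow checked monolayer integrity.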

[4] = Permeability across basolateral to apical side in MDCK cells at 1 uM after 2 hrs by LC-MS/MS analysis; type: ADME, cell-based, Canis lupus familiaris; conditions: dog; how it was run: as §1
[5] = Apparent permeability across apical to basolateral side in MDCK cells at 1 uM after 2 hrs by LC-MS/MS analysis; type: ADME, cell-based, Canis lupus familiaris; conditions: dog; how it was run: as §1
[6] = Apparent permeability across basolateral to apical side in MDCK cells at 1 uM after 2 hrs by LC-MS/MS analysis; type: ADME, cell-based, Canis lupus familiaris; conditions: dog; how it was run: as §1
[7] = Efflux ratio of apparent permeability across basolateral to apical side over apical to basolateral side in MDCK cells at 1 uM after 2 hrs by LC-MS/MS analysis; type: ADME, cell-based, Canis lupus familiaris; conditions: dog
How it was run: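 MDCK monolayers washed twice with pre-warmed HBSS (10 mM HEPES, pH 7.4) and equilibrated 30 min at 37 °C. 1 μM working solution (0.5% DMSO final) added to apical or basolateral donor side, 37 °C for 2 h, run in duplicate. Donor and receiver samples quenched in cold methanol with internal standards and quantified by LC-MS/MS. Monolayer integrity checked by Lucifer Yellow (100 μM) leakage.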

| SMILES | pIC50 (CDK2/Cyclin A2) | further results |
| --- | --- | --- |
| Cc1nn(-c2ccccn2)c2c1/C(=N/O)CC(C)(C)C2Br (stereo not drawn) | 4.23 | – |
| Cc1nn(-c2ccccn2)c2c1C(=O)CC(C)(C)C2O (stereo not drawn) | 3.96 | – |
| Cc1nn(-c2ccc([N+](=O)[O-])cn2)c2c1C(=O)CC(C)(C)C2Br (stereo not drawn) | 5.51 | – |
| Cc1nn(-c2ccccn2)c2c1C(O)CC(C)(C)C2Br (stereo not drawn) | 3.25 | – |
| COC(=O)CC(=O)Nc1ccc(-n2nc(C)c3c2C(Br)C(C)(C)CC3=O)nc1 (stereo not drawn) | 5.57 | – |
| Cc1nn(-c2ccccn2)c2c1C(=O)CCC2Br (stereo not drawn) | 3.89 | – |
| Cc1nn(-c2ccccn2)c2c1C(=O)CC(C)C2Br (cis isomer) | 4.51 | – |
| Cc1nn(-c2ccccn2)c2c1C(=O)CC(C)(C)C2Sc1ccccc1 (stereo not drawn) | 4.92 | – |
| Cc1nn(-c2ccccn2)c2c1C(=O)CC(C)(C)C2C (stereo not drawn) | 3.70 | – |
| Cc1nn(-c2cnccn2)c2c1C(=O)CC(C)(C)C2Br (stereo not drawn) | 4.01 | – |
| Cc1nn(-c2ccccn2)c2c1C(=O)CC(C)(C)C2N=[N+]=[N-] (stereo not drawn) | 5.35 | – |
| Cc1nn(S(=O)(=O)c2ccc([N+](=O)[O-])cc2)c2c1C(=O)CC(C)(C)C2Br (stereo not drawn) | < 3.00 | – |
| Cc1cccnc1-n1nc(C)c2c1C(Br)C(C)(C)CC2=O (stereo not drawn) | < 3.00 | – |
| Cc1nn(-c2ccccn2)c2c1C(=O)NCC(C)(C)C2 | < 3.00 | – |
| Cc1nn(-c2ccc(NS(N)(=O)=O)cn2)c2c1C(=O)CC(C)(C)C2Br (stereo not drawn) | 5.62 | – |
| Cc1nn(-c2ccccn2)c2c1C(=O)CC(C(C)C)C2Br (stereo in doubt) | 3.33 | – |
| Cc1nn(-c2ncccc2C(F)(F)F)c2c1C(=O)C(Br)C(C)(C)C2 (stereo not drawn) | 3.64 | – |
| Cc1nn(-c2nccs2)c2c1C(=O)CC(C)(C)C2Br (stereo not drawn) | 5.66 | pKd [1]: 5.32; Activity (MCF7): inactive; pIC50 [2]: 8.64; pIC50 (CDK2/Cyclin A1): 7.61; pIC50 (CDK2/Cyclin O): 7.48 |
| Cc1nn(-c2ccccn2)c2c1C(=O)CC(C)(C)C2N(C)C (stereo not drawn) | 3.20 | – |
| CC1(C)CC(=O)c2cnn(-c3ccccn3)c2C1Br (stereo not drawn) | 3.80 | – |
| CC(C)Cc1nn(-c2ccccn2)c2c1C(=O)CC(C)(C)C2Br (stereo not drawn) | 3.09 | – |
| C[C@H]1O[C@@H](O[C@H]2[C@@H](O)C[C@H](O[C@H]3[C@@H](O)C[C@H](O[C@H]4CC[C@@]5(C)[C@H](CC[C@@H]6[C@@H]5C[C@@H](O)[C@]5(C)[C@@H](C7=CC(=O)OC7)CC[C@]65O)C4)O[C@@H]3C)O[C@@H]2C)C[C@H](O)[C@@H]1O [DIGOXIN] | – | Drug recovery [3]: 77.1%; Drug recovery [4]: 83.7% |
| Cc1nn(-c2ccccn2)c2c1C(=O)CC(c1ccccc1)C2Br (stereo not drawn) | < 3.00 | – |
| Cc1ccc(NC(=O)c2ccc(CN3CCN(C)CC3)cc2)cc1Nc1nccc(-c2cccnc2)n1 [IMATINIB] | – | Drug recovery [3]: 56.6%; Drug recovery [4]: 69.9% |
| Cc1nn(-c2ncccc2C(F)(F)F)c2c1C(=O)CC(C)(C)C2Br (stereo not drawn) | 3.34 | – |
| Cc1nn(-c2ccccn2)c2c1C(=O)CC(C)(C)C2F (stereo not drawn) | 4.68 | – |

| SMILES | pIC50 (CDK2/Cyclin A2) | further results |
| --- | --- | --- |
| Cc1cccnc1-n1nc(C)c2c1CC(C)(C)C(Br)C2=O (stereo not drawn) | 3.74 | – |
| Cc1nn(-c2ccccn2)c2c1C(=O)CC(C)C2Br (stereo in doubt) | 5.32 | – |
| COC1c2c(c(C)nn2-c2ccccn2)C(=O)CC1(C)C (stereo not drawn) | 4.34 | – |
| Cc1nn(-c2ncccn2)c2c1C(=O)CC(C)(C)C2Br (stereo not drawn) | 5.03 | – |
| Cc1nn(-c2ccccn2)c2c1C(=O)CC(C(C)C)C2Br (trans isomer) | 3.89 | – |
| CC1(C)CC(=O)c2cnn(-c3ccccn3)c2C1 | < 3.00 | – |
| Cc1nn(-c2ccc(C(F)(F)F)cn2)c2c1C(=O)CC(C)(C)C2Br (stereo not drawn) | 5.17 | – |
| COc1cccc(-n2nc(C)c3c2C(Br)C(C)(C)CC3=O)n1 (stereo not drawn) | 5.68 | – |
| Cc1nn(-c2ccccn2)c2c1NC(=O)CC(C)(C)C2 | < 3.00 | – |
| CC(=O)Nc1ccc(-n2nc(C)c3c2C(Br)C(C)(C)CC3=O)nc1 (stereo not drawn) | 5.44 | – |
| Cc1nn(-c2ccccn2)c2c1C(=O)CC(C)(C)C2 | 3.96 | – |
| Cc1nn(-c2ccncn2)c2c1C(=O)CC(C)(C)C2Br (stereo not drawn) | 5.82 | pKd [1]: 5.35; Activity (MCF7): inactive; pIC50 [2]: 8.05; pIC50 (CDK2/Cyclin A1): 7.33; pIC50 (CDK2/Cyclin O): 7.38 |
| Cc1nn(-c2ccc(Cl)nn2)c2c1C(=O)CC(C)(C)C2Br (stereo not drawn) | 4.59 | – |
| Cc1nn(-c2ccc(N)cn2)c2c1C(=O)CC(C)(C)C2Br (stereo not drawn) | 5.34 | – |
| Cc1nn(-c2ccccn2)c2c1C(=O)CC(C)(C)C2N (stereo not drawn) | 3.46 | – |
| COCCc1ccc(OCC(O)CNC(C)C)cc1 (stereo not drawn) [METOPROLOL] | – | Papp A→B at 2 h, 1 µM [5]: 26.9 ×10⁻⁶ cm/s; Papp B→A at 2 h, 1 µM [6]: 21.2 ×10⁻⁶ cm/s; Ratio [7]: 0.79; Drug recovery [3]: 90.7%; Drug recovery [4]: 90.4% |
| Cc1nn(CCC#N)c2c1C(=O)CC(C)(C)C2Br (stereo not drawn) | < 3.00 | – |
| Cc1nn(-c2ccc3ccccc3c2)c2c1C(=O)CC(C)(C)C2Br (stereo not drawn) | 4.43 | – |
| Cc1nn(-c2ccc(Cl)cn2)c2c1C(=O)CC(C)(C)C2Br (stereo not drawn) | 5.52 | – |
| Cc1nn(-c2ccncc2)c2c1C(=O)CC(C)(C)C2Br (stereo not drawn) | 4.98 | – |
| Cc1nn(-c2ccccn2)c2c1C(=O)NCC(C)(C)C2Br (stereo not drawn) | 4.92 | – |
| Cc1nn(-c2nc3ccccc3s2)c2c1C(=O)CC(C)(C)C2Br (stereo not drawn) | < 3.00 | – |
| Cc1nn(-c2ccc(NS(C)(=O)=O)cn2)c2c1C(=O)CC(C)(C)C2Br (stereo not drawn) | 4.72 | – |
| Cc1ccc(-n2nc(C)c3c2C(Br)C(C)(C)CC3=O)nc1 (stereo not drawn) | 5.12 | – |
| Cc1nn(-c2ccccn2)c2c1C(=O)CC(C)(C)C2S(=O)(=O)c1ccccc1 (stereo not drawn) | 3.97 | – |
| Cc1nn(-c2ccccn2)c2c1C(=O)CC(C)(C)C2Cl (stereo not drawn) | 5.31 | – |
